Assay results of several laboratories.
Target: Aurora kinase B (AURKB, Homo sapiens, UniProt Q96GD4)

C=CC(=O)N1CCC(C(=O)NCC(=O)N2CCN(c3nc(-c4cnc(N)nc4C(F)F)nc(N4CCOCC4)n3)CC2)CC1  remaining binding (binding; competition with immobilised ligand; 1 µM): 56%
N[C@H]1CCN(c2nccc(-c3cnn4ncccc34)n2)C1  remaining binding (binding; 1 µM): 77%
CSc1cccnc1N1CCN(Cc2nc3ccccc3[nH]2)CC1  remaining binding (cell-free assay; competition with immobilised ligand; 1 µM): 67%
c1cncc(-c2cccc(Nc3nccc(NC4CCCCC4)n3)c2)c1  remaining binding (binding; competition with immobilised ligand; 10 µM): 23%
COc1ccc2c(O[C@@H]3C[C@H]4C(=O)N[C@]5(C(=O)O)CC5/C=C\CCCCC[C@H](NC(=O)OC5CCCC5)C(=O)N4C3)cc(-c3csc(NC(=O)C(C)C)n3)nc2c1C (some centres unmarked)  remaining binding (cell-free assay; competition with immobilised ligand; 1 µM): 91%
COc1cnc(Nc2cccc(S(N)(=O)=O)c2)nc1N1CCN(c2ccccc2)C(=O)C1  remaining binding (binding; competition with immobilised ligand; 1 µM): 63%
F[C@@H]1CCN(c2nccc(-c3cnn4ncccc34)n2)C1  remaining binding (binding; 1 µM): 100%
CNC(=O)[C@@H]1CC[C@@H](n2c(-c3ccc4cnccc4c3)nc3ccc(C(=O)NCc4cccc(C(N)=O)c4)cc32)C1  remaining binding (binding; competition with immobilised ligand; 1 µM): 95%
O=C(NCCCN1CCOCC1)c1ccc(Nc2nccc(-c3cc4ccccc4s3)n2)cc1  remaining binding (binding; competition with immobilised ligand; 1 µM): 48%
CC(=O)N1CCC(c2ccc(C(=O)NC3=NCCN3)cc2C(F)(F)F)CC1  remaining binding (cell-free assay; competition with immobilised ligand; 1 µM): 100%
O=C(c1ccc(Nc2nccc(-c3cc4ccccc4s3)n2)cc1)N1CCC(N2CCCC2)CC1  remaining binding (binding; competition with immobilised ligand; 1 µM): 63%
N#Cc1ccccc1CSc1nnc2c(n1)[nH]c1ccccc12  remaining binding (binding; competition with immobilised ligand; 10 µM): 100%
C[C@@H]1CN(c2ccc3ncc(-c4ccc5[nH]nc(C6CC6)c5c4)n3n2)C[C@H](C)O1  remaining binding (binding; competition with immobilised ligand; 50 nM): 100%
O=C(NCC1CCOCC1)c1n[nH]cc1NC(=O)c1c(F)cccc1F  remaining binding (binding; competition with immobilised ligand; 1 µM): 78%
CN(c1nccc(-c2cnn3ncccc23)n1)C1CC1  remaining binding (binding; 1 µM): 100%
CN(c1ccnc(CNc2nc(Nc3ccc4c(c3)CC(=O)N4)ncc2C(F)(F)F)n1)S(C)(=O)=O  remaining binding (cell-free assay; competition with immobilised ligand; 1 µM): 9.9%
O=C(NCCCN1CCOCC1)c1ccc(Nc2ncc(Cl)c(-c3ccc(Cl)s3)n2)cc1  remaining binding (binding; competition with immobilised ligand; 1 µM): 15%
CN([C@@H]1CCc2c(CC(=O)O)c3ccccc3n2C1)S(=O)(=O)c1ccc(F)cc1  remaining binding (cell-free assay; competition with immobilised ligand; 1 µM): 91%
CN(CCCC(F)(F)F)c1nccc(-c2cnn3ncccc23)n1  remaining binding (binding; 1 µM): 98%
C[C@@H](c1ccc(-n2cnc3c(N)ncnc32)cc1)N1CCc2nn(C)c(Cc3ccccc3)c2C1=O  remaining binding (binding; competition with immobilised ligand; 0.1 µM): 65%
COc1ncc2cc3ccccc3nc2c1C#N  remaining binding (cell-free assay; competition with immobilised ligand; 5 µM): 94%
CNC(=O)Nc1ccc2c(c1)CC[C@@]21OC(=O)N(CC(=O)N(Cc2ccc(F)cc2)[C@@H](C)C(F)(F)F)C1=O  remaining binding (cell-free assay; competition with immobilised ligand; 1 µM): 86%
CN(C)c1nccc(-c2cnc3ncccn23)n1  remaining binding (binding; 1 µM): 76%
